These results are taken from ChEMBL document CHEMBL2346596, “Spirocyclic β-site amyloid precursor protein cleaving enzyme 1 (BACE1) inhibitors: from hit to lowering of cerebrospinal fluid (CSF) amyloid β in a higher species” (J Med Chem, 2013).

Data set [1] is described as follows: Unbound brain-to-plasma concentration ratio in Hartley guinea pig at 75 mg/kg, po formulated with 0.5% HPMC/0.5% Tween 80 after 5 hrs. Type of data set: ADME, organism-based, Cavia porcellus. More on the design: dose 75 mg/kg, route oral. Conditions: read-out: K(p,uu,brain).
A short description of data set [2]: Clearance in human liver microsomes at 1 uM after 20 mins by LC-MS/MS analysis in presence of NADPH. Type of data set: ADME, Microsome. Background: Liver microsomes are vesicles of endoplasmic reticulum, rich in cytochrome P450 enzymes.
Data set [3] is described as follows: Clearance in rat liver microsomes at 1 uM after 20 mins by LC-MS/MS analysis in presence of NADPH. Type of data set: ADME, Microsome.
Data set [4] is described as follows: Drug uptake in Hartley guinea pig CSF at 75 mg/kg, po formulated with 0.5% HPMC/0.5% Tween 80 after 5 hrs. The format is ADME, organism-based, Cavia porcellus, Cerebrospinal fluid. Further details: dose 75 mg/kg, route oral. The conditions noted are these: read-out: Drug uptake. The method, boiled down: (§1)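 Male Sprague–Dawley rats or male Hartley guinea pigs (6−8 weeks, 250−350 g), 6−8 per group, given vehicle or compound orally at 4−5 mL/kg. At set times after dosing, rats were killed by CO₂ and guinea pigs by ip euthasol (250 mg/kg). Plasma came from cardiac-puncture blood in EDTA. CSF was taken by cisterna magna puncture into 10% BSA and snap frozen.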

Data set [5] in a line: Drug uptake in Hartley guinea pig CSF at 150 mg/kg, po formulated with 0.5% HPMC/0.5% Tween 80 after 5 hrs. The format is ADME, organism-based, Cavia porcellus, Cerebrospinal fluid. More on the design: dose 150 mg/kg, route oral. Conditions: read-out: Drug uptake. In outline:
(§2)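 Male Hartley guinea pigs, 6–8 per group, were dosed orally at 4–5 mL/kg and euthanized with intraperitoneal euthasol at set times. CSF (40–100 μL) was collected post-mortem by cisterna magna puncture into tubes containing 10% BSA, then snap-frozen for analysis. Drug concentration was determined in the CSF; plasma and brain were also sampled.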

Data set [6] is described as follows: Free plasma concentration in Hartley guinea pig at 150 mg/kg, po formulated with 0.5% HPMC/0.5% Tween 80 after 5 hrs. Type of data set: ADME, organism-based, Cavia porcellus. More on the design: dose 150 mg/kg, route oral. The conditions noted are these: in vivo. The method, boiled down:
as §1

Data set [7] can be described thus: Free plasma concentration in Hartley guinea pig at 75 mg/kg, po formulated with 0.5% HPMC/0.5% Tween 80 after 5 hrs. The format is ADME, organism-based, Cavia porcellus. Further details: dose 75 mg/kg, route oral. The conditions noted are these: in vivo. The method, boiled down:
(§3)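 Male Hartley guinea pigs, 6−8 weeks, 250−350 g, 6−8 per group, given a single oral dose or vehicle at 4−5 mL/kg. Euthanized with euthasol 250 mg/kg ip at set times. Whole blood was taken post-mortem by cardiac puncture into EDTA and centrifuged at 4 °C. Plasma was stored at −20 °C for drug analysis.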

Data set [8] is described as follows: Clearance in cynomolgus monkey liver microsomes at 1 uM after 20 mins by LC-MS/MS analysis in presence of NADPH. The format is ADME, Macaca fascicularis, Microsome.
The nature of data set [9]: Clearance in guinea pig liver microsomes at 1 uM after 20 mins by LC-MS/MS analysis in presence of NADPH. The format is ADME, Cavia porcellus, Microsome. The conditions noted are these: read-out: CLH.
A short description of data set [10]: Free drug level in Hartley guinea pig brain at 75 mg/kg, po formulated with 0.5% HPMC/0.5% Tween 80 after 5 hrs. Type of data set: ADME, organism-based, Cavia porcellus. Further details: dose 75 mg/kg, route oral. Conditions: in vivo. The method, boiled down:
as §1

The nature of data set [11]: Clearance in mouse liver microsomes at 1 uM after 20 mins by LC-MS/MS analysis in presence of NADPH. Type of data set: ADME, Microsome.
Data set [12] is described as follows: Drug uptake in Hartley guinea pig CSF at 150 mg/kg, po formulated with 40/10/50 PEG/ethanol/H2O after 3 hrs. More on the design: dose 150 mg/kg, route oral. Type of data set: ADME, organism-based, Cavia porcellus, Cerebrospinal fluid. Conditions: read-out: Drug uptake. In outline:
as §2

Data set [13] in a line: Free plasma concentration in Hartley guinea pig at 150 mg/kg, po formulated with 40/10/50 PEG/ethanol/H2O after 3 hrs. The format is ADME, organism-based, Cavia porcellus. Further details: dose 150 mg/kg, route oral. The conditions noted are these: in vivo. The method, boiled down:
as §1

A short description of data set [14]: Drug uptake in Hartley guinea pig CSF at 50 mg/kg, po formulated with 40/10/50 PEG/ethanol/H2O after 3 hrs. Type of data set: ADME, organism-based, Cavia porcellus, Cerebrospinal fluid. Further details: dose 50 mg/kg, route oral. Conditions: read-out: Drug uptake. In outline: as §2
The nature of data set [15]: Free plasma concentration in Hartley guinea pig at 50 mg/kg, po formulated with 40/10/50 PEG/ethanol/H2O after 3 hrs. Conditions: in vivo. Further details: dose 50 mg/kg, route oral. The format is ADME, organism-based, Cavia porcellus. In outline: as §3
The test system of data set [16] is Plasma. Description: Free plasma concentration in mouse at 10 mg/kg, po after 4 hrs. The format is ADME, organism-based. Further details: dose 10 mg/kg, route oral. Conditions: in vivo.
Data set [17] is described as follows: Unbound brain-to-plasma concentration ratio in mouse at 10 mg/kg, po after 1 hr. The format is ADME, organism-based. More on the design: dose 10 mg/kg, route oral. The conditions noted are these: brain and plasma (unbound), read-out: K(p,uu,brain).
Data set [18] can be described thus: Oral bioavailability in mouse at 10 mg/kg. Type of data set: ADME, organism-based. The conditions noted are these: in vivo.
A short description of data set [19]: Unbound brain-to-plasma concentration ratio in mouse at 10 mg/kg, po after 4 hrs. The format is ADME, organism-based. More on the design: dose 10 mg/kg, route oral. The conditions noted are these: brain and plasma (unbound), read-out: K(p,uu,brain).
A short description of data set [20]: Clearance in mouse at 3 mg/kg, iv and 10 mg/kg, po. Type of data set: ADME, organism-based. The conditions noted are these: in vivo.
The subject of data set [21] is Brain. Briefly: Free drug level in mouse brain at 10 mg/kg, po after 4 hrs. Further details: dose 10 mg/kg, route oral. The format is ADME, organism-based. The conditions noted are these: in vivo.
Data set [22] concerns Brain. Briefly: Free drug level in mouse brain at 10 mg/kg, po after 1 hr. More on the design: dose 10 mg/kg, route oral. Type of data set: ADME, organism-based. Conditions: in vivo.
The test system of data set [23] is Plasma. Briefly: Free plasma concentration in mouse at 10 mg/kg, po after 1 hr. The format is ADME, organism-based. More on the design: dose 10 mg/kg, route oral. The conditions noted are these: in vivo.

For the molecule `CN1C(=O)[C@]2(CC(C)(C)Cc3ccc(-c4cccnc4F)cc32)N=C1N`, the Kp uu at 5 h in [1] was found to be 0.037. The CLhep predicted at 1 µM is 3 mL/min/kg in data set [2], 60 mL/min/kg in data set [3], 12 mL/min/kg in data set [8] and 24 mL/min/kg in [11]. The concentration at 5 h was 20 nM in [4] and 247 nM in [5]. Besides, the “Cp(f)” value is given as 562 nM in [6] and 304 nM in [7]. The CLint scaled at 1 µM in data set [9] amounted to 26 mL/min/kg. Besides, the “Drug uptake(free)” value in [10] is 11 nM.

Regarding `CC1(C)Cc2ccc(-c3cncnc3)cc2[C@@]2(COC(N)=N2)C1`, the concentration at 3 h was 5610 nM in data set [12] and 888 nM in data set [14]. Further, the entries for the “Cp(f)” value in data set [13] and in data set [15] were 6673 nM and 3019 nM, respectively. Besides, the CLhep predicted at 1 µM in data set [2] is 3 mL/min/kg; in data set [3] it was 28 mL/min/kg; in data set [8] it was 29 mL/min/kg; in data set [11] it was 23 mL/min/kg. The CLint scaled at 1 µM in [9] amounted to 12 mL/min/kg.

As to `CC1(C)Cc2ccc(-c3cncnc3)cc2C2(COC(N)=N2)C1` (racemic), the entries for the “Cp(f)” value in the data set with Plasma [16] and with Plasma [23] were 12 nM and 120 nM, respectively. Also, the Kp uu at 1 h in data set [17] was 1. In addition, the bioavailability in data set [18] worked out at 34%. Besides, the Kp uu at 4 h in [19] was 1.1. This molecule also registered a clearance in data set [20] of 126 mL/min/kg. Besides, the “Drug uptake(free)” value was found to be 13 nM in the data set with Brain [21] and 120 nM in the data set on Brain [22]. Besides, the CLhep predicted at 1 µM in [11] is 16 mL/min/kg.

For `CN1C(=O)C2(CC(C)(C)Sc3ccc(-c4cc(F)cc(Cl)c4)cc32)N=C1N` (racemic), the “Cp(f)” value is listed as 3.6 nM with Plasma [16] and 2.2 nM with Plasma [23]. Further, the Kp uu at 1 h in data set [17] turned out to be 0.29. Also, the bioavailability in [18] turned out to be 52%. Further, in data set [19], the Kp uu at 4 h turned out to be 0.46. This molecule also gave a clearance in [20] of 69 mL/min/kg. For the same molecule, the “Drug uptake(free)” value with Brain [21] stood at 1.6 nM; with Brain [22], 0.7 nM. Moreover, the CLhep predicted at 1 µM in [11] is 47 mL/min/kg.

Turning to `CN1C(=O)C2(CC(C)(C)Cc3ccc(-c4cccnc4F)cc32)N=C1N` (racemic), the “Cp(f)” value in the data set on Plasma [16] was 29 nM; in the data set on Plasma [23], 47 nM. Further, the Kp uu at 1 h in data set [17] worked out at 0.08. Moreover, in [18], the bioavailability was found to be 62%. In addition, in data set [19], the Kp uu at 4 h was 0.18. The same molecule returned a clearance in [20] of 67 mL/min/kg. In addition, the “Drug uptake(free)” value with Brain [21] is recorded as 5.1 nM; in the data set on Brain [22] it was 3.7 nM. Further, in data set [11], the CLhep predicted at 1 µM was 59 mL/min/kg.

Turning to `CN1C(=O)C2(CC(C)(C)Oc3ccc(-c4cc(F)cc(Cl)c4)cc32)N=C1N` (racemic), the “Cp(f)” value in the data set on Plasma [16] was 32 nM; in the data set with Plasma [23], 42 nM. Further, the Kp uu at 1 h in data set [17] amounted to 0.09. In [18], this molecule came in with a bioavailability of 79%. Further, the Kp uu at 4 h in data set [19] stood at 0.22. In addition, the clearance in data set [20] came out at 12 mL/min/kg. Also, the “Drug uptake(free)” value in the data set with Brain [21] is listed as 7 nM; in the data set on Brain [22] it was 3.8 nM. The CLhep predicted at 1 µM in data set [11] is 15 mL/min/kg.

Usually bioavailability stands for dose-corrected exposure relative to a reference, in per cent.
